Measurements published in ChEMBL document CHEMBL4325864, “Discovery of new potent protein arginine methyltransferase 5 (PRMT5) inhibitors by assembly of key pharmacophores from known inhibitors” (Bioorg Med Chem Lett, 2018).
Calls of active or inactive are those of the source. The calls are words filed in the database; no cut-off is given here.

How the values were obtained:
PRMT5/MEP50 complex [1] = molecular target: T1, PRMT5/MEP50 complex (Homo sapiens, UniProt O14744); experiment: Inhibition of recombinant human N-terminal FLAG-tagged PRMT5 (2 to end residues) /human N-terminal His-tagged MEP50 (2 to end residues) expressed in HEK293F cells pretreated for 15 mins followed by substrate and [3H]-SAM addition measured after 60 mins by scintillation proximity assay; type: cell-based
Method in brief: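 PRMT5 enzymatic inhibition measured by radiometric scintillation proximity assay; IC50 determined.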

[2] = molecular target: Protein arginine N-methyltransferase 1 (Homo sapiens, UniProt Q99873); experiment: Inhibition of PRMT1 (unknown origin) pretreated for 15 mins followed by substrate and [3H]-SAM addition measured after 60 mins by scintillation proximity assay
Method in brief: (§1)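 PRMT1 and PRMT4 enzyme-inhibition assays used to assess selectivity; IC50 values determined for each enzyme.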

[3] = molecular target: T2, Histone-arginine methyltransferase CARM1 (Homo sapiens, UniProt Q86X55); experiment: Inhibition of PRMT4 (unknown origin) pretreated for 15 mins followed by substrate and [3H]-SAM addition measured after 60 mins by scintillation proximity assay; method in brief: as §1
T2 sequence (Q86X55 whole entry): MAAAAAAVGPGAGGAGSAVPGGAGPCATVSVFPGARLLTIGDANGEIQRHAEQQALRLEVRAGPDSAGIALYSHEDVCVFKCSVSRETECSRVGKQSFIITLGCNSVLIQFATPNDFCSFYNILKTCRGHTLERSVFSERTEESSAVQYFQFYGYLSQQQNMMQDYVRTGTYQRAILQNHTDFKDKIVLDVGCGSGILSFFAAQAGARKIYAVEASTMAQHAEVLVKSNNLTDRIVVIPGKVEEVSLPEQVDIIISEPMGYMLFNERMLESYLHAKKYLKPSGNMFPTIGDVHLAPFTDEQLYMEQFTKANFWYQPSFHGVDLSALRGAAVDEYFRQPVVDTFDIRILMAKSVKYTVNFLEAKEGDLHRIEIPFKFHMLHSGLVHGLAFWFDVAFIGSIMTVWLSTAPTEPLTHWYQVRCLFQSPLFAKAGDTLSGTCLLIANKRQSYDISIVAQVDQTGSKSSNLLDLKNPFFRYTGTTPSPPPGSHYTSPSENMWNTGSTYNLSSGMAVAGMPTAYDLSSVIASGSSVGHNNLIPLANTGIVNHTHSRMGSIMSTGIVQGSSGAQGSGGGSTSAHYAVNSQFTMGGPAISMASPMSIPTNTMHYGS

[4] = molecular target: T3, Protein arginine N-methyltransferase 5 (Homo sapiens, UniProt O14744); experiment: Competitive inhibition of recombinant human N-terminal FLAG-tagged PRMT5 (2 to end residues) /human N-terminal His-tagged MEP50 (2 to end residues) expressed in HEK293F cells pretreated for 15 mins followed by varying peptide substrate and fixed [3H]-SAM addition measured after 60 mins by scintillation proximity assay; type: cell-based
Method in brief: (§2)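 Mode of inhibition: IC50 values determined by radiometric scintillation proximity assay in the presence of various concentrations of peptide substrate and SAM; experiments performed in triplicate.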

MV4-11 = experiment: Antiproliferative activity against human MV4-11 cells after 4 days by cell titer-glo luminescent cell viability assay; details: MV4-11, 96 h
Pfeiffer = experiment: Antiproliferative activity against human Pfeiffer cells after 4 days by cell titer-glo luminescent cell viability assay; details: 96 h
SUD4 = experiment: Antiproliferative activity against human SU-DHL4 cells after 4 days by cell titer-glo luminescent cell viability assay; details: SU-DHL-4, 96 h
KARPAS-422 [5] = experiment: Antiproliferative activity against human KARPAS422 cells after 4 days by cell titer-glo luminescent cell viability assay; details: KARPAS-422, 96 h
[6] = molecular target: T3, Protein arginine N-methyltransferase 5; experiment: Inhibition of PRMT5 in human KARPAS422 cells assessed as decrease in symmetric arginine dimethylation of SmD3 after 4 days by Western blot analysis; type: cell-based; details: in the assay text read “after 72 h” for “after 4 days”
Method in brief: (§3)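 KARPAS-422 and SU-DHL-4 cells treated across a concentration range; symmetric arginine dimethylation of SmD3 detected by Western blot with symmetric dimethyl arginine (SDMA) antibody.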

[7] = molecular target: T3, Protein arginine N-methyltransferase 5; experiment: Inhibition of PRMT5 in human SU-DHL4 cells assessed as decrease in symmetric arginine dimethylation of SmD3 after 4 days by Western blot analysis; type: cell-based; details: in the assay text read “after 72 hrs” for “after 4 days”; method in brief: as §3
KARPAS-422 [8] = experiment: Induction of apoptosis in human KARPAS422 cells assessed as viable cells at 4 uM after 48 hrs by AnnexinV-FITC staining-based flow cytometric analysis (reference value: 91.3%); type: functional; details: KARPAS-422, 48 h, read-out: Activity
KARPAS-422 [9] = experiment: Induction of apoptosis in human KARPAS422 cells assessed as apoptotic cells at 4 uM after 48 hrs by AnnexinV-FITC staining-based flow cytometric analysis (reference value: 4.08%); type: functional
KARPAS-422 [10] = experiment: Induction of apoptosis in human KARPAS422 cells assessed as necrotic cells at 4 uM after 48 hrs by AnnexinV-FITC staining-based flow cytometric analysis (reference value: 3.20%); type: functional
KARPAS-422 [11] = experiment: Induction of apoptosis in human KARPAS422 cells assessed as viable cells at 8 uM after 48 hrs by AnnexinV-FITC staining-based flow cytometric analysis (reference value: 91.3%); type: functional; details: KARPAS-422, 48 h, read-out: Activity
KARPAS-422 [12] = experiment: Induction of apoptosis in human KARPAS422 cells assessed as apoptotic cells at 8 uM after 48 hrs by AnnexinV-FITC staining-based flow cytometric analysis (reference value: 4.08%); type: functional
KARPAS-422 [13] = experiment: Induction of apoptosis in human KARPAS422 cells assessed as necrotic cells at 8 uM after 48 hrs by AnnexinV-FITC staining-based flow cytometric analysis (reference value: 3.20%); type: functional
KARPAS-422 [14] = experiment: Induction of apoptosis in human KARPAS422 cells assessed as viable cells at 16 uM after 48 hrs by AnnexinV-FITC staining-based flow cytometric analysis (reference value: 91.3%); type: functional; details: KARPAS-422, 48 h, read-out: Activity
KARPAS-422 [15] = experiment: Induction of apoptosis in human KARPAS422 cells assessed as apoptotic cells at 16 uM after 48 hrs by AnnexinV-FITC staining-based flow cytometric analysis (reference value: 4.08%); type: functional
KARPAS-422 [16] = experiment: Induction of apoptosis in human KARPAS422 cells assessed as necrotic cells at 16 uM after 48 hrs by AnnexinV-FITC staining-based flow cytometric analysis (reference value: 3.20%); type: functional
KARPAS-422 [17] = experiment: Cell cycle arrest in human KARPAS422 cells assessed as accumulation of cells at G1 phase at 4 uM after 48 hrs by propidium iodide staining-based flow cytometric analysis (reference value: 39.56%); type: functional
KARPAS-422 [18] = experiment: Cell cycle arrest in human KARPAS422 cells assessed as accumulation of cells at G1 phase at 8 uM after 48 hrs by propidium iodide staining-based flow cytometric analysis (reference value: 39.56%); type: functional
KARPAS-422 [19] = experiment: Cell cycle arrest in human KARPAS422 cells assessed as accumulation of cells at G1 phase at 16 uM after 48 hrs by propidium iodide staining-based flow cytometric analysis (reference value: 39.56%); type: functional
KARPAS-422 [20] = experiment: Cell cycle arrest in human KARPAS422 cells assessed as accumulation of cells at G1 phase after 48 hrs by propidium iodide staining-based flow cytometric analysis; type: functional
KARPAS-422 [21] = experiment: Induction of apoptosis in human KARPAS422 cells after 48 hrs by AnnexinV-FITC staining-based flow cytometric analysis; type: functional, cell-based
PRMT5/MEP50 complex [22] = molecular target: T1, PRMT5/MEP50 complex; experiment: Binding affinity to PRMT5 (unknown origin)/MEP50 (unknown origin) by SPR assay; type: protein-complex assay
Method in brief: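 Direct binding to PRMT5 measured by surface plasmon resonance; equilibrium dissociation constant (KD) derived.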

[23] = molecular target: T3, Protein arginine N-methyltransferase 5; experiment: Non-competitive inhibition of recombinant human N-terminal FLAG-tagged PRMT5 (2 to end residues) /human N-terminal His-tagged MEP50 (2 to end residues) expressed in HEK293F cells pretreated for 15 mins followed by fixed peptide substrate and varying [3H]-SAM addition measured after 60 mins by scintillation proximity assay; type: cell-based; method in brief: as §2
KARPAS-422 [24] = experiment: Cell cycle arrest in human KARPAS422 cells assessed as accumulation of cells at S phase at 4 uM after 48 hrs by propidium iodide staining-based flow cytometric analysis (reference value: 47.8%); type: functional
KARPAS-422 [25] = experiment: Cell cycle arrest in human KARPAS422 cells assessed as accumulation of cells at S phase at 8 uM after 48 hrs by propidium iodide staining-based flow cytometric analysis (reference value: 47.8%); type: functional
KARPAS-422 [26] = experiment: Cell cycle arrest in human KARPAS422 cells assessed as accumulation of cells at S phase at 16 uM after 48 hrs by propidium iodide staining-based flow cytometric analysis (reference value: 47.8%); type: functional
KARPAS-422 [27] = experiment: Cell cycle arrest in human KARPAS422 cells assessed as accumulation of cells at G2/M phase at 4 uM after 48 hrs by propidium iodide staining-based flow cytometric analysis (reference value: 12.64%); type: functional
KARPAS-422 [28] = experiment: Cell cycle arrest in human KARPAS422 cells assessed as accumulation of cells at G2/M phase at 8 uM after 48 hrs by propidium iodide staining-based flow cytometric analysis (reference value: 12.64%); type: functional
KARPAS-422 [29] = experiment: Cell cycle arrest in human KARPAS422 cells assessed as accumulation of cells at G2/M phase at 16 uM after 48 hrs by propidium iodide staining-based flow cytometric analysis (reference value: 12.64%); type: functional
[30] = molecular target: T3, Protein arginine N-methyltransferase 5; experiment: Inhibition of PRMT5 (unknown origin)
[31] = molecular target: T3, Protein arginine N-methyltransferase 5; experiment: Inhibition of full-length N-terminal FLAG-tagged PRMT5 (unknown origin) (1 to 637 residues) expressed in baculovirus infected Sf9 insect cells using histone H4 as peptide after 5 hrs in presence of [H3]AdoMet by scintillation proximity assay

T3 sequence (O14744 whole entry): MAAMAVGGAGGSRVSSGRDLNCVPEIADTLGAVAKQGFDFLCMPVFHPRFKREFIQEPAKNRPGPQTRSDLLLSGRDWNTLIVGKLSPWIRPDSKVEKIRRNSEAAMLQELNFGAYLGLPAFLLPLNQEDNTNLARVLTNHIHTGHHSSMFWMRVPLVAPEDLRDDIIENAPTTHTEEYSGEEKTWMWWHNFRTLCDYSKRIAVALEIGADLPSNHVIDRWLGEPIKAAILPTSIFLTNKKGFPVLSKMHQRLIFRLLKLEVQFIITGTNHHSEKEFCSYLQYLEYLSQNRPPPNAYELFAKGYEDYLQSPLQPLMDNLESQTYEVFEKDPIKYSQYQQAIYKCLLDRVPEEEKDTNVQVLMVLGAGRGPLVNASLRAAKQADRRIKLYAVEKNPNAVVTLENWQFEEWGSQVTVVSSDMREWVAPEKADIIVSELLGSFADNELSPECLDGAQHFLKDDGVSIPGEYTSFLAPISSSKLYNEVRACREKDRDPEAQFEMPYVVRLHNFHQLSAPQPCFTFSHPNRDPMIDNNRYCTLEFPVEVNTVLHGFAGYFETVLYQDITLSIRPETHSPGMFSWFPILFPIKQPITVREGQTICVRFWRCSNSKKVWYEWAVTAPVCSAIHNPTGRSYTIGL
T1 sequence (O14744 whole entry): as above
T1 sequence (Q9BQA1 whole entry, further chain): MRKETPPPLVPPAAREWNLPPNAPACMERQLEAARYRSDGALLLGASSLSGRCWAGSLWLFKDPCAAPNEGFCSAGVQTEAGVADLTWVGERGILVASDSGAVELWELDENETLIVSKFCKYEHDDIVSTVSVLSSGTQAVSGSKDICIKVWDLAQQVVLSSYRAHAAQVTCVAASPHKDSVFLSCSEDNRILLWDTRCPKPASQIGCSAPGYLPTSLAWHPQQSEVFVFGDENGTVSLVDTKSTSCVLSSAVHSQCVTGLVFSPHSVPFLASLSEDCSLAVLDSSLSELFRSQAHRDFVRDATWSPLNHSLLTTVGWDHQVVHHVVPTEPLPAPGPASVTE
Protein arginine N-methyltransferase 1, sequence (Q99873 whole entry): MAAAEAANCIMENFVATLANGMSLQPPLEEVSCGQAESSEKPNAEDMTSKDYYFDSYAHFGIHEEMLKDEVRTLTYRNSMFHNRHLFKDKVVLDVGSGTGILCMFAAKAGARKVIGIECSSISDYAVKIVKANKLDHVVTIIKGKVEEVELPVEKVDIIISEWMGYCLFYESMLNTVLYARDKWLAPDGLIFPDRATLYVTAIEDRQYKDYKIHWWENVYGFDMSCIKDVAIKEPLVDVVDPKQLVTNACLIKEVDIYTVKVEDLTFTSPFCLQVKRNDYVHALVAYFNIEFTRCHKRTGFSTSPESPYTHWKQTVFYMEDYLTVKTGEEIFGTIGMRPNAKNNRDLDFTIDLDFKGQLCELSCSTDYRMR

O=C(CCN1CCc2ccccc2C1)Nc1ccc(Oc2ccccc2)cc1
IC50 (PRMT5/MEP50 complex [1]): > 100 µM

COC(=O)c1ccccc1NC(=O)CCCN1CCc2ccccc2C1
IC50 (PRMT5/MEP50 complex [1]): 87.9 µM

O=C(CCN1CCc2ccccc2C1)NNC(=O)c1ccccc1
IC50 (PRMT5/MEP50 complex [1]): 72.7 µM

N#Cc1c(Br)cccc1NC(=O)CCN1CCc2ccccc2C1
IC50 (PRMT5/MEP50 complex [1]): 2.71 µM
IC50 [2]: > 200 µM
IC50 [3]: > 200 µM
inhibition [4]: Active
IC50 (MV4-11): 12.5 µM
IC50 (Pfeiffer): 11.1 µM
IC50 (SUD4): 16.4 µM
IC50 (KARPAS-422 [5]): 9.1 µM
inhibition [6]: Dose-dependent effect
inhibition [7]: inactive
viability at 4 µM (KARPAS-422 [8]): 90.5%
Activity (KARPAS-422 [9]): 4.66%
Activity (KARPAS-422 [10]): 2.35%
viability at 8 µM (KARPAS-422 [11]): 88.1%
Activity (KARPAS-422 [12]): 7.89%
Activity (KARPAS-422 [13]): 2.93%
viability at 16 µM (KARPAS-422 [14]): 66.3%
Activity (KARPAS-422 [15]): 23.1%
Activity (KARPAS-422 [16]): 8.76%
Activity (KARPAS-422 [17]): 44.75%
Activity (KARPAS-422 [18]): 50.53%
Activity (KARPAS-422 [19]): 54.34%
Activity (KARPAS-422 [20]): Dose-dependent effect
Activity (KARPAS-422 [21]): Dose-dependent effect
Kd (PRMT5/MEP50 complex [22]): 10.8 µM
inhibition [23]: Active
Activity (KARPAS-422 [24]): 41.52%
Activity (KARPAS-422 [25]): 37.72%
Activity (KARPAS-422 [26]): 36.18%
Activity (KARPAS-422 [27]): 13.73%
Activity (KARPAS-422 [28]): 11.75%
Activity (KARPAS-422 [29]): 9.48%

O=C(NC[C@H]1C[C@@H]2CC[N@@]1C[C@@H]2CN1CCC(Cc2ccccc2)CC1)c1ccc2c(c1)OCO2
IC50 [30]: 1.5 µM

O=C(CCN1CCc2ccccc2C1)Nc1cccc2ncccc12
IC50 (PRMT5/MEP50 complex [1]): > 100 µM

O=C(CCN1CCc2ccccc2C1)Nc1cccc2ccccc12
IC50 (PRMT5/MEP50 complex [1]): > 100 µM

CCOC(=O)c1ccc(NC(=O)CCN2CCc3ccccc3C2)cc1
IC50 (PRMT5/MEP50 complex [1]): > 100 µM

COC(=O)c1cc(F)c(F)cc1NC(=O)CCN1CCc2ccccc2C1
IC50 (PRMT5/MEP50 complex [1]): > 100 µM

Nc1ncnc2c1ncn2[C@@H]1O/C(=C\[C@@H](N)CC[C@H](N)C(=O)O)[C@@H](O)[C@H]1O
IC50 [31]: 0.035 µM

O=C(CCN1CCc2ccccc2C1)Nc1cccc(Br)c1
IC50 (PRMT5/MEP50 complex [1]): 18.1 µM

O=C(CCN1CCc2ccccc2C1)Nc1cccc(F)c1
IC50 (PRMT5/MEP50 complex [1]): 45.9 µM

O=C(CCN1CCc2ccccc2C1)Nc1nccc(C(F)(F)F)n1
IC50 (PRMT5/MEP50 complex [1]): 69.9 µM

Nc1ncnc2c1ncn2[C@@H]1O[C@H](C[C@@H](N)CC[C@H](N)C(=O)O)[C@@H](O)[C@H]1O [SINEFUNGIN]
IC50 [31]: 8.6 µM
